# PostGolgi ctrl – growth of the yeast control strain, post-Golgi counter-screen; hit rate 5% among 98,000; efflux-deficient yeast background strain, growth absorbance A615, 16 h; inhibition, % at 10 µM
# Ecoli WT expand – E. coli BW25113 growth inhibition, expanded screen. OD600 absorbance. hit rate 0.15% among 98,000. AID 710. growth inhibition, % at 100 µM;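 active = growth inhibition above about 50% at one test dose, limit read from the data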;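 also: growth measured after 20 h incubation at 37 °C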
# PostGolgi yeast – growth inhibition of a yeast mutant, post-Golgi transport screen; post-Golgi transport phenotypic cell assay; hit rate 0.9% among 98,000; inhibition, % at 10 µM;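 also: yeast cells grown in 1536-well plates; yeast grown about 18 h at 30C before absorbance read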
# Ecoli tolC – E. coli tolC mutant growth inhibition | E. coli BW25113 tolC mutant growth, OD615 | growth inhibition, % at 10 µM (by protocol) | hit rate 2.2% among 65,000;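 active = growth inhibition at or above a cutoff equal to the mean over every tested compound plus 3 SD, cut at about 60% in these data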;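 also: growth measured after 20 h incubation at 37 °C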
#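 System: E. coli ΔtolC::kan strain BW25113; Buffer or medium: LB broth supplemented with 50 µg/mL kanamycin; Compound: 10 µM final, single dose; Incubation: bacterial growth with compound for 20 h at 37 °C; Signal: A615 absorbance measurement; Evaluation: growth inhibition in percent.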
# * = called active by the depositor; nt = not tested or not shown. Only some compounds are listed: those with a hit (about 6.3% of all), similar ones and a draw of the others. Rule as the data show it, unless noted: active = inhibition above about 30%; inactive = the rest.
SMILES,PostGolgi ctrl,Ecoli WT expand,PostGolgi yeast,Ecoli tolC
O=C1Nc2ccc(Br)cc2C1=Nc1ccc(-c2nnc3n2CCCCC3)cc1,-4.8,21.0,-3.0,nt
CC(=O)NCCOc1cccc2cccnc12,15.7,1.0,-7.7,nt
CCOC(=O)N1CCC(NC(=O)C(NC(=O)C2CCC(C)CC2)C(C)CC)CC1 (stereo unspecified),-8.9,-1.0,8.9,nt
CC(C)COc1ccc(-c2nnc(-c3ccco3)o2)cc1,13.5,-17.0,0.8,60.8*
CCOC(=O)c1cc(-c2ccccc2)nc2c1c(C)nn2-c1ccccn1,41.7*,-6.0,-3.4,nt
COC(=O)C1=C(C)N=c2s/c(=C/c3ccoc3)c(=O)n2C1c1ccccc1 (stereo unspecified),58.9*,-12.0,5.8,11.0
C=CCn1c(SCc2c(C)noc2C)nc2sc(C)c(C)c2c1=O,34.9*,-13.0,-4.3,nt
COc1ccc(NS(=O)(=O)c2cc(C)ccc2NC(=O)c2cc(C)oc2C)cc1,0.3,1.0,13.3,86.6*
COc1cccc2c1nc(C)c1cc(C)oc12,31.1*,4.0,10.6,9.7
Cn1nnc2cc(C(=O)Nc3cccnc3)ccc21,-7.3,4.0,39.5*,-4.1
COc1ccc(N2CCN(C(c3nnnn3CCc3ccccc3)C(C)C)CC2)cc1 (stereo unspecified),34.9*,-6.0,8.8,14.3
Cc1nc2ccc(C(C(F)(F)F)(C(F)(F)F)C(F)(F)F)cc2[nH]1,66.4*,3.0,8.0,99.5*
CC1=CC(C)(C)N2C(=O)C3(C(C#N)=C(N)Oc4cc(O)ccc43)c3cccc1c32 (stereo unspecified),3.3,13.0,-0.3,99.8*
CCN(C(=O)c1coc(=O)c2ccccc12)c1cc(OC)ccc1OC,37.6*,-7.0,-5.4,-8.4
Cc1ccc(N2C(=O)C(Cl)=C(NCc3ccccc3)C2=O)c(C)c1,29.9,-7.0,-7.3,nt
Cc1nc(SCc2cccc(Oc3ccccc3)c2)n[nH]1,35.5*,9.0,-0.3,nt
O=C(OCC(=O)N1CCN(C(=O)c2ccco2)CC1)c1ccccc1C(=O)c1ccccc1,2.8,-3.0,4.2,-0.5
CC1CCc2c(sc3ncnc(NCCCOC(C)C)c23)C1 (stereo unspecified),32.3*,10.0,1.8,nt
O=C(NCc1ccccc1)c1cc2nc(C3CC3)cc(C(F)(F)F)n2n1,10.4,-12.0,-12.9,nt
Cc1ccc(N=C(NOCc2ccc(Cl)cc2Cl)c2nonc2N)c(C)c1,26.7,-11.0,-4.6,nt
O=C(C1CCN(S(=O)(=O)c2ccc(Br)s2)CC1)N1CCc2ccccc21,52.1*,-12.0,-6.5,14.3
Cc1cc2c3c(c1)C1(C(=O)N3C(C)(C)CC2C)C(C#N)=C(N)Oc2cc(O)ccc21 (stereo unspecified),16.7,0.0,-0.5,68.2*
CCCCN(C(=O)CSc1nnc(Nc2ccc(C)c(C)c2)s1)c1c(N)n(Cc2ccccc2)c(=O)[nH]c1=O,37.2*,-6.0,-7.1,nt
O=C(Nc1nnc(C2CC2)s1)c1cccc(S(=O)(=O)N2CC(c3ccccc3)CC2=O)c1 (stereo unspecified),10.2,-6.0,-3.7,nt
O=S(=O)(NC1CC2CCC1C2)c1ccc2c(c1)OCCO2 (stereo unspecified),55.1*,2.0,1.0,19.4
SMILES,PostGolgi ctrl,Ecoli WT expand,PostGolgi yeast,Ecoli tolC
CC1(C)CC(=O)C=C(OC(=O)c2ccc(Cl)cc2)C1,7.4,-5.0,8.9,nt
Cn1c(=O)n(C)c2cc(NC(=O)CSc3nnc(-c4ccccc4O)n3-c3ccccc3)ccc21,2.0,-5.0,-6.0,3.9
O=C(CN1CCN(c2ncc(C(F)(F)F)cc2Cl)CC1)NC(=O)NCc1ccccc1,-3.7,-2.0,20.4,-5.9
CCn1cc(C(=O)NCc2ccc3c(c2)OCO3)c(=O)c2cc(F)c(N3CCN(C(=O)c4ccco4)CC3)cc21,-0.5,73.0*,-6.6,nt
COc1cccc(N(C(=O)CNC(=O)c2ccco2)C(C(=O)NC2CCCCC2)c2ccncc2)c1 (stereo unspecified),37.9*,0.0,3.5,-11.3
CC(C)N(C(=O)COc1ccc(Br)cc1Cl)C(C)C,17.8,-4.0,9.9,34.3
CCOC(=O)CSc1cccc2cccnc12,-2.5,18.0,-10.7,-8.9
CCOC(=O)n1c(=O)n(Cc2c(Cl)cccc2Cl)c2ccccc21,9.1,-4.0,7.0,nt
Cc1cccc(N2CCN(CC(=O)Nc3ccccc3[N+](=O)[O-])CC2)c1C,31.6*,-11.0,-0.6,nt
c1cc(-c2nc3cc(Oc4ccc5oc(-c6ccncc6)nc5c4)ccc3o2)ccn1,nt,nt,nt,-7.5
N#Cc1nc(-c2ccccc2)oc1NCc1ccco1,5.2,6.0,-16.5,nt
CCn1cc(C(=O)Nc2nncs2)c(=O)c2cc(F)c(N3CCN(C(=O)c4ccco4)CC3)cc21,nt,nt,nt,100.0*
Cc1ccc(NC(=O)c2sc3ccccc3c2Cl)nc1,31.2*,-17.0,-1.1,nt
CC(C)CC(C(=O)Oc1ccc2c3c(c(=O)oc2c1)CCC3)N1C(=O)c2ccccc2C1=O (stereo unspecified),12.1,-10.0,-5.8,nt
CCN(C(=O)Cc1cccs1)c1nnc(-c2cccnc2)s1,-12.3,-13.0,-8.5,-10.6
CC1CCN(Cc2csc(N)n2)CC1,4.4,0.0,3.4,nt
Cc1ccccc1CSc1n[nH]c(NS(=O)(=O)c2ccccc2)n1,2.4,8.0,-15.2,nt
Cc1nc2ccccc2nc1N1CCCCC1,17.3,2.0,-0.3,-11.2
CCOC(=O)/C(C#N)=C(\N)C(C)C(=O)Nc1ccccn1 (stereo unspecified),-3.7,-1.0,-10.7,-6.0
CCOC(=O)c1cnn(-c2nc(-c3cccc(F)c3)cs2)c1C(F)(F)F,11.2,-8.0,18.1,nt
CC(Sc1nnc(Cc2cccs2)n1C1CCCCC1)C(=O)N1CCc2ccccc21 (stereo unspecified),34.5*,-4.0,-3.1,nt
CC(C)Cn1c(SCc2nc3ccccc3c(=O)[nH]2)nc2ccccc2c1=O,1.3,-13.0,-13.8,nt
COc1cccc2c(=O)c3c(cnn3C)n(C)c12,-5.8,12.0,42.1*,33.7
Cc1ccc(C2=Nc3ccccc3NC(C)(c3ccc(C)o3)C2)o1 (stereo unspecified),55.3*,9.0,-10.9,25.8
CCOc1ccc(C(C)=O)cc1Cn1nc(C(=O)O)c2ccccc2c1=O,12.8,6.0,-0.2,8.0
SMILES,PostGolgi ctrl,Ecoli WT expand,PostGolgi yeast,Ecoli tolC
c1coc(Cn2c(-c3ccco3)nc3ccccc32)c1,6.8,5.0,-11.6,30.3
CCCC(=O)c1ccc(N2CCCCCC2)c(F)c1,2.1,-8.0,-1.4,67.7*
O=C(CCCC(=O)Nc1cccnc1)Nc1cccnc1,5.5,-20.0,3.3,-17.4
c1ccc2c(c1)CCN(c1nc3cc4c(cc3s1)OCCO4)C2,11.0,-7.0,-5.6,64.5*
Cc1ccc2oc(=O)n(Cc3ccccc3OC(C)C)c2c1,17.9,4.0,-0.3,98.9*
CC1=NN(c2ccc(C)cc2C)C(=O)C1C(c1ccccc1)C1C(=O)N(c2ccc(C)cc2C)N=C1C (stereo unspecified),-4.1,-11.0,9.4,nt
CCOc1ccc(Cn2c(O)cc(=O)[nH]c2=O)cc1,0.6,-9.0,15.5,4.2

# High-throughput results from PubChem BioAssay.
